Activity calls are given as the source filed them. The calls are words filed in the database; no cut-off is given here.
Legend:
[1] = biological target: T1, Ephrin type-B receptor 2 (Homo sapiens) (UniProt P29323); experiment: Inhibition of EPH-B2 assessed as residual activity at 10 uM
T1 sequence (whole entry): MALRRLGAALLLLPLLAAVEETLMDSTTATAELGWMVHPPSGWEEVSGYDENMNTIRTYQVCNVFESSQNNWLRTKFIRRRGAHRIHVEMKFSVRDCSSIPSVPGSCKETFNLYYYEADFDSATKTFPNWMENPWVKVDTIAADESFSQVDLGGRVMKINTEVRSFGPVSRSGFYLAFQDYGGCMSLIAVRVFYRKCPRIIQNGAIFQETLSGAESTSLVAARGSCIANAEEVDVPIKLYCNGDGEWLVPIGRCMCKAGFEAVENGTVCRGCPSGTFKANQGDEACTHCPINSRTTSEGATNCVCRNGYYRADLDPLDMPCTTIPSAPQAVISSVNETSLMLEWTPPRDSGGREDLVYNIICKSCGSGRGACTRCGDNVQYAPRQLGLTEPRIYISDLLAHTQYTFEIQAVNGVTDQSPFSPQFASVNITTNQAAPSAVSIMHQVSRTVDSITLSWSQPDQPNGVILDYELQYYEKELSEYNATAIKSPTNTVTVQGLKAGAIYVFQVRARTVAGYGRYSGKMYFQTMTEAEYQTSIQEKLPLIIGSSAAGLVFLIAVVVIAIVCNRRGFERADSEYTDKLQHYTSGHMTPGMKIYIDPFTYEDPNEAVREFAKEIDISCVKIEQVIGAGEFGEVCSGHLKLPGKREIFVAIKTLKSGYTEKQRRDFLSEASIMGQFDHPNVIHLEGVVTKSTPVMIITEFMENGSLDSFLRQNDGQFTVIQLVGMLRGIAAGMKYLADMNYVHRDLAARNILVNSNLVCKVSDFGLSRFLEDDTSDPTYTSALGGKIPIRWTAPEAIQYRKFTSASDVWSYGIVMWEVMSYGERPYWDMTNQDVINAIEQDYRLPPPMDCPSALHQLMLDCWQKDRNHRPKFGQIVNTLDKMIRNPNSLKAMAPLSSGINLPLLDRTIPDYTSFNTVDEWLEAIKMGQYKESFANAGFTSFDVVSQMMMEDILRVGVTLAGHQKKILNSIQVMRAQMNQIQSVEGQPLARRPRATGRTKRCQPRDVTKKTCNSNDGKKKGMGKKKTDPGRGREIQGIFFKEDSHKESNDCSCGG
Method in brief: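 Standard radioactivity-based enzymatic kinase assays on a 131-kinase panel run by the Dundee profiling service; residual kinase activity recorded.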

[2] = biological target: Testis-specific serine/threonine-protein kinase 1 (Homo sapiens) (UniProt Q9BXA7); experiment: Inhibition of TSSK1 assessed as residual activity at 1 uM
Chain of Testis-specific serine/threonine-protein kinase 1 (Homo sapiens) (Q9BXA7 whole entry): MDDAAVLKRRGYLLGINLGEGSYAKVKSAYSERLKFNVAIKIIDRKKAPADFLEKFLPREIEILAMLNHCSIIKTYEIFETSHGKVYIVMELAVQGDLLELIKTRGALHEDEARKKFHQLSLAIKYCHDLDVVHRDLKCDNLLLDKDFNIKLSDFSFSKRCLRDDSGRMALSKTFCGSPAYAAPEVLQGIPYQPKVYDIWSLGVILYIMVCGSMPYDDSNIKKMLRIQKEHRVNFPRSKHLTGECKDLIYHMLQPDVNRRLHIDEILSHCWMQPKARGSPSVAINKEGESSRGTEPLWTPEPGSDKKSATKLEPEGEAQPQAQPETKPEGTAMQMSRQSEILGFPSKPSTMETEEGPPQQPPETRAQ

[3] = biological target: Ephrin type-B receptor 4 (Homo sapiens) (UniProt P54760); experiment: Inhibition of EPH-B4 assessed as residual activity at 10 uM
Chain of Ephrin type-B receptor 4 (Homo sapiens) (P54760 whole entry): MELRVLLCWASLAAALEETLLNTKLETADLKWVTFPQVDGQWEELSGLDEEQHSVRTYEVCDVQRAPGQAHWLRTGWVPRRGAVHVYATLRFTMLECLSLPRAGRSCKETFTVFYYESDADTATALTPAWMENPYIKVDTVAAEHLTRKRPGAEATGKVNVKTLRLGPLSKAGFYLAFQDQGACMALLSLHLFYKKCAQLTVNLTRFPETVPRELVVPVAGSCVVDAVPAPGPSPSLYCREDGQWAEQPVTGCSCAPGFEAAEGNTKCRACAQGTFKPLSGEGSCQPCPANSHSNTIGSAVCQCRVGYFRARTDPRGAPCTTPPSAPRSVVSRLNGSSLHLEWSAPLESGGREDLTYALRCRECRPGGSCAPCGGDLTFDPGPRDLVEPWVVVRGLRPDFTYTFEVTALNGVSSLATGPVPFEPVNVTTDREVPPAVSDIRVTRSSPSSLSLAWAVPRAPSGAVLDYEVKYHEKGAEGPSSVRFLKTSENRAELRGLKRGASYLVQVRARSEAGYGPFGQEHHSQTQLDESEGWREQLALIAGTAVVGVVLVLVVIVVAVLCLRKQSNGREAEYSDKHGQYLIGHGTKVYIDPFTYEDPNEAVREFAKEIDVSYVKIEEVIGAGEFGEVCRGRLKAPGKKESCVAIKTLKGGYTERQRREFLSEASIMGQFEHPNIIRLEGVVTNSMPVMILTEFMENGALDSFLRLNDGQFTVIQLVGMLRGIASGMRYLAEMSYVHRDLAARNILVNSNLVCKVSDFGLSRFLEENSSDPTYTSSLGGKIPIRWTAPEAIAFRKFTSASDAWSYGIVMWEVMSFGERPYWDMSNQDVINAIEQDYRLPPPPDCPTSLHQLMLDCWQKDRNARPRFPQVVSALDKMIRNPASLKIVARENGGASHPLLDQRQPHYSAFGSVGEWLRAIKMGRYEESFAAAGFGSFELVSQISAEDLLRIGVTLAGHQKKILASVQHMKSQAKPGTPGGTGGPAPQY
Method in brief: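 Radioactivity-based enzymatic assay against a panel of 131 kinases (Dundee profiling). Activity remaining was measured with compound present at the stated concentration.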

[4] = biological target: T2, Mitogen-activated protein kinase kinase kinase 7 (Homo sapiens) (UniProt O43318); experiment: Inhibition of TAK1 assessed as residual activity at 10 uM
T2 sequence (whole entry): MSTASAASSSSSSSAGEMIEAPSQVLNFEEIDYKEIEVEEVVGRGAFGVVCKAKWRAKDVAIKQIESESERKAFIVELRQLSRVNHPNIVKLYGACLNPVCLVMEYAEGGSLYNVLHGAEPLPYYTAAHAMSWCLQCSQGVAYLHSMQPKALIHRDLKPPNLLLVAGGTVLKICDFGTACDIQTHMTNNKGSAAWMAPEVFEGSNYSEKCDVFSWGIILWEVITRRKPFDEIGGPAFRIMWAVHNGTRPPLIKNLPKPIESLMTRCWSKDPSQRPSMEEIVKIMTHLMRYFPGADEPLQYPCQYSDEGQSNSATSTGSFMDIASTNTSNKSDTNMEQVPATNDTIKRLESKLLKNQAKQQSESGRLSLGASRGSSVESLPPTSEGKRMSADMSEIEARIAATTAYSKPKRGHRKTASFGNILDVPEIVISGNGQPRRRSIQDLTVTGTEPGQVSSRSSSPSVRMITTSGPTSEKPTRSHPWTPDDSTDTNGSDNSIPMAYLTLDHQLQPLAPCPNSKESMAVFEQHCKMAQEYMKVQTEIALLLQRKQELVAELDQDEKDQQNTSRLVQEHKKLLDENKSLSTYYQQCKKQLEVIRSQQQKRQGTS

Mus musculus = experiment: Inhibition of LRRK2 in mouse assessed as inhibition of Ser935 autophosphorylation in spleen at 100 mg/kg, ip by immunoblot method; type: functional, organism-based; parameters: dose 100 mg/kg
[5] = biological target: Serine/threonine-protein kinase pim-1 (Homo sapiens) (UniProt P11309); experiment: Inhibition of PIM1 assessed as residual activity at 1 uM
Chain of Serine/threonine-protein kinase pim-1 (Homo sapiens) (P11309 whole entry, looked up, the tested form may be a part): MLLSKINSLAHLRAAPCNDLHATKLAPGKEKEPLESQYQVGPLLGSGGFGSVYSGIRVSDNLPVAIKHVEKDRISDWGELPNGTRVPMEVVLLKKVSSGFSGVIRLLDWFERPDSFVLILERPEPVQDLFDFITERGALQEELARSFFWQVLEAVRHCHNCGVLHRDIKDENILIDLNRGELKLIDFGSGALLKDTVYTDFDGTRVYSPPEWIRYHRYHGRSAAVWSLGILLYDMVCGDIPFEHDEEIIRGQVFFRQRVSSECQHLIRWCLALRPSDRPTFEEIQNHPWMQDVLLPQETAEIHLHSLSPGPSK

[6] = biological target: Phosphatidylinositol 4-phosphate 3-kinase C2 domain-containing subunit beta (Homo sapiens) (UniProt O00750); experiment: Inhibition of PIK3C2B assessed as residual activity at 10 uM relative to control
Chain of Phosphatidylinositol 4-phosphate 3-kinase C2 domain-containing subunit beta (Homo sapiens) (O00750 whole entry, the tested form may be a part): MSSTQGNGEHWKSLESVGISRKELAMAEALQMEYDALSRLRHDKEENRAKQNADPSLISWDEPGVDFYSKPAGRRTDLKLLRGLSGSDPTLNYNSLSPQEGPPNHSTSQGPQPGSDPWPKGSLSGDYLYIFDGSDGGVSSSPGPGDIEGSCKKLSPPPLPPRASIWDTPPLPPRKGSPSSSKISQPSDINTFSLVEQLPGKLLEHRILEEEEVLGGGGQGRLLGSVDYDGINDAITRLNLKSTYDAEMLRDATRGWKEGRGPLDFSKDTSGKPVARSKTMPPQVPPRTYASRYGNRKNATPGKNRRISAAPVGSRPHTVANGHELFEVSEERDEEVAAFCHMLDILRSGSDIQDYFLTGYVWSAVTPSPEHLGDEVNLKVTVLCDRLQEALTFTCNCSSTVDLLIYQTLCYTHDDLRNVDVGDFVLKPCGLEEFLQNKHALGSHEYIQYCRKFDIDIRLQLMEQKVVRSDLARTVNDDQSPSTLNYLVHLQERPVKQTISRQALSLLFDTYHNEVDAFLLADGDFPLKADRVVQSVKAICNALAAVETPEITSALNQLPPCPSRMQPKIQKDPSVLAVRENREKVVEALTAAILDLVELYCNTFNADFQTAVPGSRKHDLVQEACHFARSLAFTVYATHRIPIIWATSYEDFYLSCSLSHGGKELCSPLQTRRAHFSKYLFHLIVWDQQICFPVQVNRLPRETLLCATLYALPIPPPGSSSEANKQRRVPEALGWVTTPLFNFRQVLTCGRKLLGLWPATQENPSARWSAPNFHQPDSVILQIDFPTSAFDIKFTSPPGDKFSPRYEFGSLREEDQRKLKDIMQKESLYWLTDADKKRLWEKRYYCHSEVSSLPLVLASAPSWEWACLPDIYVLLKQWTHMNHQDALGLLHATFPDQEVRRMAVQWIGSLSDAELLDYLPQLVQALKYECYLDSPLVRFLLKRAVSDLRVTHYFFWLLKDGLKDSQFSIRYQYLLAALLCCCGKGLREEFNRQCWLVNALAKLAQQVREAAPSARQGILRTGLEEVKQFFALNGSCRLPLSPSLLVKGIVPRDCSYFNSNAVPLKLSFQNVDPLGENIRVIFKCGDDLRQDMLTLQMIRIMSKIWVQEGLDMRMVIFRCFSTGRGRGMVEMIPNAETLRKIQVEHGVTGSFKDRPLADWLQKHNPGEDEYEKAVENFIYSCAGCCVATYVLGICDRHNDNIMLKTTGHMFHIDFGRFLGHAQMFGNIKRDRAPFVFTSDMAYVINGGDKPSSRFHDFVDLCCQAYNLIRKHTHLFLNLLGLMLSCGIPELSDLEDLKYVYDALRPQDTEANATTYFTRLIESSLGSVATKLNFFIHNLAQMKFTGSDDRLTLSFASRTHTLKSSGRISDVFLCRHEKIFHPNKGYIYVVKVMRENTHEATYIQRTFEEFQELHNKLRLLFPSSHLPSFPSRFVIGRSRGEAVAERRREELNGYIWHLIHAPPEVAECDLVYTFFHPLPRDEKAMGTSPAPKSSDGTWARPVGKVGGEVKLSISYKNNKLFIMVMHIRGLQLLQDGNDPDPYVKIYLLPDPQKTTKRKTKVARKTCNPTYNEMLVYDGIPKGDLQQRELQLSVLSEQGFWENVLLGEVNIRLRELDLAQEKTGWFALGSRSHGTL

## O=C(Nc1cccnc1)c1cc(-c2ccnc(F)c2)ccc1OCc1ccccc1
[1]
  Activity: 115%
[2]
  Activity: 103%
[3]
  Activity: 108%
[4]
  Activity: 101%
Mus musculus
  inhibition: Active
[5]
  Activity: 102%
[6]
  Activity: 42%

Reference: ChEMBL document CHEMBL2203081 (Bioorg Med Chem Lett, 2012)
